Lipid droplet: inhibitors of hepatocyte lipid droplet formation, primary screen, imaging, high-throughput imaging, BODIPY stain; AML12 mouse hepatocytes, oleate lipid droplets; inhibition, % at 6.5 µM; 0.4% of 240,000 active;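 active means lipid droplet intensity inhibited by at least 50%, with more than 500 cells counted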
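Assay system: AML12 hepatocytes (mouse); Probe or stimulus: oleic acid at 100 µM to induce lipid droplet formation; Dosing: compound at 6.5 µM only; Schedule: compound with oleate, overnight; Detection: fluorescence imaging, 20x objective, two fields per well; Measure: % inhibition of lipid droplet signal.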
HSF1 inh: HSF1 inhibitors in luciferase reporter cells, primary screen, cell-based, NIH3T3, luminescence; NIH3T3-HGL HSE-luciferase, MG132-induced, luminescence 8 h; hits give low values; activity change, negative = inhibition, % at 7.5 µM (by protocol); 0.77% of 300,000 active; AID 2098, 2009;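 active means more than half of replicate wells show activity change below -50%, luminescence cut by over half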;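 further: luciferase reports HSF-1 transcriptional activity via heat shock element; 0% = median of DMSO wells and -100% = zero luminescence signal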
HSF1 activator: HSF-1 activators, primary screen, NIH3T3-HGL cells, MG132 stress, luminescence, single point; NIH3T3-HGL HSF-1 luciferase reporter, 8 h; 100% = twice DMSO control signal; activation, % at 9 µM; 1.7% of 300,000 active;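 active means mean replicate activation of at least 50% with a set share of replicates each reaching 50%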;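 further: 0% = median of the neutral control wells and 100% = twice that signal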
CHT inh: inhibitors of human choline transporter CHT | CHT-expressing cells, membrane potential dye, choline response; hits give low values | B-score at 10 µM | High affinity choline transporter 1 (Homo sapiens), Q9GZV3 | 0.86% of 310,000 active;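 active means B-score over 3 SD under the library average, and starting fluorescence ratio not unusually high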;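 further: choline stimulus applied at its EC90 after an EC20 pre-addition; B-score computed on integrated fluorescence ratio after choline addition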
Target sequence (Q9GZV3 whole entry, looked up): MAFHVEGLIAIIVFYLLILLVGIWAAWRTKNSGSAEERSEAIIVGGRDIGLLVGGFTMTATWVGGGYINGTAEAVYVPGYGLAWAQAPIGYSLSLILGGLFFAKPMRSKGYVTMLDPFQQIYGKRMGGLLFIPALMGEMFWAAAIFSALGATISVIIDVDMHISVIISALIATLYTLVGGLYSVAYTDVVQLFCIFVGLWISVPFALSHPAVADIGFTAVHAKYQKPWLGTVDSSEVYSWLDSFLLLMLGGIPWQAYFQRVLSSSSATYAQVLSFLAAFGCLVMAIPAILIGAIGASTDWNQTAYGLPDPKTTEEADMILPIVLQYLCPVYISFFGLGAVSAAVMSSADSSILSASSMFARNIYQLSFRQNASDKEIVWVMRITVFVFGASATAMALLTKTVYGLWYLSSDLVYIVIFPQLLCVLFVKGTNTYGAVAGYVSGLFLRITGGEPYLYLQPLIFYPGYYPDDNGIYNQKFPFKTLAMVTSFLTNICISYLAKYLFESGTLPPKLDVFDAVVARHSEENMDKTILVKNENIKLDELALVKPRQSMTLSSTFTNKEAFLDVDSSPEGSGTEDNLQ
CHT PAM: CHT positive allosteric modulators, primary screen, cell-based, membrane potential dye, choline EC20 | AID 488977, 2010 | High affinity choline transporter 1 (Homo sapiens), Q9GZV3 | 0.49% of 310,000 active | B-score at 10 µM | CHT-expressing cells; hits give high values; LV-AA mutant CHT in HEK293 cells;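 active means initial fluorescence not abnormally high and integrated response B-score, plate-corrected, over 3 SD above library mean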
PHOSPHO1 inh: PubChem AID 1565 | Phosphoethanolamine/phosphocholine phosphatase (Homo sapiens), Q8TCT1 | recombinant PHOSPHO1, absorbance phosphatase assay | inhibition, % at 13.3 µM | 1.1% of 290,000 active; in the data active means inhibition above about 60%
* = called active by the depositor. This is a sample that favours compounds with a hit; in the whole collection about 4.9% have one here.

Screening COc1cc(Br)cc(CN2CCN(C)CC2)c1O returned Lipid droplet 0, CHT inh inactive, CHT PAM inactive and PHOSPHO1 inh 2.
Screening Nc1ccccc1-[n+]1c(-c2ccccc2)cc(-c2ccccc2)cc1-c1ccccc1 returned Lipid droplet -2, HSF1 inh -6, HSF1 activator -17, CHT inh inactive, CHT PAM inactive and PHOSPHO1 inh 41.
CCOc1cc2c(cc1OCC)-n1cccc1C(c1ccccc1O)NC2 (configuration not stated) was read as Lipid droplet 8, HSF1 inh 7, HSF1 activator 5, CHT inh inactive, CHT PAM inactive and PHOSPHO1 inh 47.
For CCCc1[nH]nc2c1C1(C(=O)N(Cc3ccccc3)c3ccccc31)C(C(=O)OC)=C(N)O2 (configuration not stated) the results were Lipid droplet 0, HSF1 inh 14, HSF1 activator 55*, CHT inh inactive, CHT PAM inactive and PHOSPHO1 inh 5.
For C=C1C(=O)O[C@@H]2C[C@@H](C)[C@@H]3C4OC4C(=O)[C@@]3(C)[C@@H](O)[C@H]12 (some centres not stated) the results were Lipid droplet -2, HSF1 inh 17, HSF1 activator 29, CHT inh inactive, CHT PAM inactive and PHOSPHO1 inh 26.
`O=C1C2CCN(CC2)C12CC2c1ccc(C(F)(F)F)cc1` (configuration not stated) gave Lipid droplet 11, HSF1 inh 5, HSF1 activator 14, CHT inh inactive, CHT PAM inactive and PHOSPHO1 inh 4.
Screening CC(C)[C@]12O[C@H]1[C@@H]1O[C@]13[C@]1(O[C@H]1C[C@H]1C4=C(CC[C@@]13C)C(=O)OC4)[C@@H]2O returned Lipid droplet 87*, HSF1 inh -68*, HSF1 activator -72, CHT inh inactive, CHT PAM inactive and PHOSPHO1 inh 12.
`Cc1ccc2c(c1)N(C(=O)CCC(=O)N1CCC3(CC1)OCCO3)CCO2` gave Lipid droplet -14, HSF1 inh -51*, HSF1 activator -63, CHT inh inactive, CHT PAM inactive and PHOSPHO1 inh 53.
`O=c1c2ccccc2[se]n1-c1ccccc1` gave Lipid droplet -29, HSF1 inh 2, HSF1 activator 20, CHT inh inactive, CHT PAM inactive and PHOSPHO1 inh 89*.
Screening C=CCn1c(O)c(C(C)=NC2CCN(Cc3ccccc3)CC2)c(=O)[nH]c1=O returned Lipid droplet -4, HSF1 inh -88*, HSF1 activator -91, CHT inh inactive, CHT PAM inactive and PHOSPHO1 inh 30.
Screening Cc1ccc(-c2cc(-c3ccc(C)cc3)[n+](-c3ccc(C(=O)O)cc3)c(-c3ccc(C)cc3)c2)cc1 returned HSF1 inh -28, HSF1 activator -30, CHT inh inactive and CHT PAM inactive.
N=Cc1c(O)n(-c2ccccc2)c(=O)n(-c2ccccc2)c1=O was read as Lipid droplet 16, HSF1 inh -45, HSF1 activator -58, CHT inh inactive, CHT PAM inactive and PHOSPHO1 inh 30.
`Cc1cc(OC(=O)N(C)C)nc2c1c(C)nn2C` gave Lipid droplet 1, HSF1 inh 1, HSF1 activator -14, CHT inh inactive, CHT PAM inactive and PHOSPHO1 inh 12.
CN1CCN(c2ccc(S(=O)(=O)C(F)(F)F)cc2[N+](=O)[O-])CC1 was read as Lipid droplet 3, HSF1 inh -2, HSF1 activator -13, CHT inh inactive, CHT PAM inactive and PHOSPHO1 inh -14.
`Cc1ccsc1/C=C1\C(=O)NC(=S)N(C)C1=O` gave Lipid droplet 8, HSF1 inh -67*, HSF1 activator -75, CHT inh inactive, CHT PAM inactive and PHOSPHO1 inh 29.
Cc1ccccc1-[n+]1c(-c2ccccc2)cc(-c2ccccc2)cc1-c1ccccc1 was read as HSF1 inh -5, HSF1 activator -13, CHT inh inactive and CHT PAM 7.5*.
`Brc1ccc(-[n+]2c(-c3ccccc3)cc(-c3ccccc3)cc2-c2ccccc2)cc1` gave HSF1 inh 17, HSF1 activator 14, CHT inh inactive and CHT PAM 12*.
`CC(C)CNC(=O)c1c(N)n(Cc2ccco2)c2nc3ccccc3nc12` gave Lipid droplet 31, HSF1 inh 30, HSF1 activator 56*, CHT inh inactive, CHT PAM inactive and PHOSPHO1 inh 3.
COC(=O)c1cc(C(O)(C(=O)OC)C(F)(F)F)c(/N=C/N(C)C)s1 (configuration not stated) was read as HSF1 inh -7, HSF1 activator 6, CHT inh inactive, CHT PAM inactive and PHOSPHO1 inh -1.
`Cc1ccc(C[n+]2c(-c3ccc(C)cc3)cc(-c3ccc(C)cc3)cc2-c2ccc(C)cc2)cc1` gave HSF1 inh 9, HSF1 activator 1, CHT inh inactive and CHT PAM 8.7*.
`Cc1ccc(N2C(=O)NC(=O)/C(=C\C=C\c3ccco3)C2=O)cc1C` gave Lipid droplet -4, HSF1 inh 90, HSF1 activator 146*, CHT inh inactive, CHT PAM inactive and PHOSPHO1 inh 0.
CN(C)Cc1c[nH]c2ccccc12 was read as CHT inh inactive and CHT PAM inactive.
For CCN1C(=O)/C(=C/c2ccc3c(c2)CCN3CCCCl)C(=O)NC1=S the results were Lipid droplet -3, HSF1 inh 4, HSF1 activator -2, CHT inh inactive, CHT PAM inactive and PHOSPHO1 inh -27.
Screening Cc1nc2c(=O)n(C)c(=O)nc-2n(C)n1 returned Lipid droplet inconclusive, HSF1 inh -94*, HSF1 activator -95, CHT inh inactive, CHT PAM inactive and PHOSPHO1 inh 68*.
COc1cc2c(cc1/C=C/[N+](=O)[O-])OCO2 was read as Lipid droplet 5, HSF1 inh 190, HSF1 activator 263* and PHOSPHO1 inh -10.
Screening OCCOCC#CCN1CCOCC1 returned Lipid droplet 10, HSF1 inh -2, HSF1 activator 5, CHT inh inactive, CHT PAM inactive and PHOSPHO1 inh 6.
`O=C(CF)NC(NC(=S)Nc1ccccc1O)C(Cl)(Cl)Cl` (configuration not stated) gave Lipid droplet -3, HSF1 inh 18, HSF1 activator 54*, CHT inh inactive, CHT PAM inactive and PHOSPHO1 inh 8.
`c1cc2n(c1)-c1c(ccc3c1OCO3)CNC2c1ccc2c(c1)OCO2` (configuration not stated) gave Lipid droplet 1, HSF1 inh 0, HSF1 activator 1, CHT inh inactive, CHT PAM inactive and PHOSPHO1 inh 2.

Bioassay records: PubChem, several laboratories
